Apaf1 activ: activators of human Apaf-1 apoptosome, primary screen, biochemical, DEVD-Rh110 fluorescence, uHTS; Apaf-1 apoptosome caspase-3 activation; hits give low values; AID 489031, 2010; 330,000 compounds, 0.31% hits; activity change, negative = activation, % at 20 µM;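 active = activity change at or below -40% at 20 µM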
Target sequence (O14727 whole entry, looked up): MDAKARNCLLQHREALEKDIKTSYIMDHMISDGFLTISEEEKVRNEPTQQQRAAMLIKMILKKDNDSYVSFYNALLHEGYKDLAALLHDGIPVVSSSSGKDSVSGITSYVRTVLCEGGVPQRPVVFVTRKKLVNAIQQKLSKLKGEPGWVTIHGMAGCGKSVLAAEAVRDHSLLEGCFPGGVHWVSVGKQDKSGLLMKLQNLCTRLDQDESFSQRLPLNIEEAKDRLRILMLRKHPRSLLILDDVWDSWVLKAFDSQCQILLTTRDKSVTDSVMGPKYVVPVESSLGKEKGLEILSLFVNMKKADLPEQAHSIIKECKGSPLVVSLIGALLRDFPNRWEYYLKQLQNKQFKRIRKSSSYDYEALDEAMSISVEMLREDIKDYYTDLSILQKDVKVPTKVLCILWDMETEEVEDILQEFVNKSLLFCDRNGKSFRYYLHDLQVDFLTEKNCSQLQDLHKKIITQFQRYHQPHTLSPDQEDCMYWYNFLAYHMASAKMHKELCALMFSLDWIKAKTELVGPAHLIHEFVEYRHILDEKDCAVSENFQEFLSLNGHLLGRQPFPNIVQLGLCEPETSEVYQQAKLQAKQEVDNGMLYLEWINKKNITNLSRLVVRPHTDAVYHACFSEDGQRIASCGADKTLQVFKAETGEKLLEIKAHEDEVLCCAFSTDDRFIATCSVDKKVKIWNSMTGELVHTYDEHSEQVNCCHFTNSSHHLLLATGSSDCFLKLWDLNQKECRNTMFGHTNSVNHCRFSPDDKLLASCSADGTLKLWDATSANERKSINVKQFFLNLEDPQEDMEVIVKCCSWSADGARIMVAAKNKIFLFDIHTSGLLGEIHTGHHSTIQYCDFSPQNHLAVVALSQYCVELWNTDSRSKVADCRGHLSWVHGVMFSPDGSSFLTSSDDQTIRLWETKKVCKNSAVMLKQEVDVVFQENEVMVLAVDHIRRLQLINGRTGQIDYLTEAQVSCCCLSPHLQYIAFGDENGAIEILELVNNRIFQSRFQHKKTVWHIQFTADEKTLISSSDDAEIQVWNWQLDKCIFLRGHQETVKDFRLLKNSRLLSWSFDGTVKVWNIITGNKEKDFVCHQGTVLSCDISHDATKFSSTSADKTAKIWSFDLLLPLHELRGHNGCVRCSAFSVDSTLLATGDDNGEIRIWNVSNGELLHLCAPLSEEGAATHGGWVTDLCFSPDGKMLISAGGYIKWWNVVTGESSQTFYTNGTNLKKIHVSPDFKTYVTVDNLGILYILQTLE
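Schedule: 30 min preincubation, 50 min reaction, room temperature / System: biochemical Apaf-1 apoptosome reconstitution / Medium: 20 mM HEPES pH 7.5 with CHAPS, BSA / Evaluation: Caspase-3 cleavage activity downstream of Apaf-1 activation / Detection: Caspase-3-released Rh110 fluorescence, 540 nm emission, 480 nm excitation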
Rh110 interf act: Rh110 fluorescence interference by putative Apaf-1 activators, confirmation, artefact control for Apaf-1 activator project, biochemical, 20 µM; shares compounds with Apaf1 activ; quenched caspase reaction, Ex480/Em540; fluorescence interference (activity change), % at 20 µM, hits read low; 980 tested, under 10 active; AID 504616, 2011;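 active = mean activity change at or below -40% when tested at 20 µM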
Apaf-1 act conf: Apaf-1 activators, single-dose retest, confirmation, biochemical, fluorescence, DEVD-Rh110, 20 µM | shares compounds with Apaf1 activ | reconstituted apoptosome caspase-3 activity; hits give low values | activity change, negative = activation, % at 20 µM | 980 compounds, 5% hits | AID 504617, 2011;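 active = mean activity change at or below -40%, meaning activation of 40% or more, at 20 µM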
Apaf1 act interf: fluorescence interference of Apaf-1 activator hits, dose response, artefact control for Apaf-1 activator project; shares compounds with Apaf1 activ; fluorescence interference counterscreen, Apaf-1 activator assay; EC50, µM; 55 tested, under 10 active; call rule not given here
Starred values were filed as active, the others as inactive. Not all results are given here.

`COc1ccc(OC)c(C2=NOC(C(=O)Nc3ccc4c(c3)OCCO4)C2)c1` (stereo unspecified) gave Apaf1 activ 42.
Screening CCOC(=O)N1CCN(C(=O)c2cccc(S(=O)(=O)Nc3ccc(OC)cc3)c2)CC1 returned Apaf1 activ 51.
`CCN1CCN(Cc2ccc(NC(=O)c3ccc(C)c(NC(=O)C(=O)c4c[nH]c5ccccc45)c3)cc2C(F)(F)F)CC1` gave Apaf1 activ 74.
`CCN(Cc1ccccc1)C(=O)c1c[nH]c2ccc(S(=O)(=O)N(C)CCC#N)cc2c1=O` gave Apaf1 activ -55*, Rh110 interf act 4 and Apaf-1 act conf 5.
For CC(C)(C)OC(=O)[C@H](CCCCN)NC(=O)c1[nH]cnc1C(=O)N[C@@H](Cc1ccccc1)C(=O)OCc1ccccc1 the results were Apaf1 activ 65.
For Cc1c(C=O)c(Cl)n(C)c(=O)c1C#N the results were Apaf1 activ 97.
`COC(=O)C1=C(C)N(Cc2ccccc2)C(=NCc2ccc(OC)cc2)N[C@H]1c1ccccc1` gave Apaf1 activ 51.
For Cc1ccc2nc(-c3cccnc3)c(NC3CCCCC3)n2c1 the results were Apaf1 activ -50*, Rh110 interf act 5 and Apaf-1 act conf 14.
`Cc1c(C(=O)N2CCOCC2)c(S(=O)(=O)Nc2cccc(Br)c2)c(C)n1C` gave Apaf1 activ -44*, Rh110 interf act 4 and Apaf-1 act conf 12.
O=C(NCCOc1nc(N2CCCCC2)nc(N2CCCCC2)n1)Nc1ccccc1 was read as Apaf1 activ 41.
For O=C1CCCC2=C1C1(O)C(=O)c3ccccc3C1(O)O2 (stereo unspecified) the results were Apaf1 activ 92.
Screening CCc1ccc(NC(=O)[C@H](Cc2c[nH]c3ccccc23)NC(=O)[C@@H]2Cc3ccccc3CN2)cc1 returned Apaf1 activ 41.
CSc1nc(NC(C)(C)C)nc(Oc2ccc(=O)n(C)n2)n1 was read as Apaf1 activ -55*, Rh110 interf act 6 and Apaf-1 act conf 2.
Screening CC(C)(C)c1ccc(C(O)CCCN2CCC(C(O)(c3ccccc3)c3ccccc3)CC2)cc1 (stereo unspecified) returned Apaf1 activ 53.
`C=C(C)C(=O)Nc1cccc(C2=NOC3(C2)C[C@@H](C(N)=O)N(C(=O)CCCCC)C3)c1` (stereo partly specified) gave Apaf1 activ -333*, Rh110 interf act 5, Apaf-1 act conf -121* and Apaf1 act interf >100.
For COCCn1c(=S)[nH]c2cc(C(=O)N3CCN(c4cccc(Cl)c4)CC3)ccc2c1=O the results were Apaf1 activ -324*, Rh110 interf act 8 and Apaf-1 act conf 24.
For COc1cccc(-c2cn3nc4c(nc3n2)CCCC4)c1 the results were Apaf1 activ 53.
For CCCCCCCCCCCCCCCC[n+]1ccc(C(N)=O)cc1 the results were Apaf1 activ 73.
COc1ccc2c(c1)Cc1sc(NC(=O)c3cccs3)nc1-2 was read as Apaf1 activ 87.
Cn1c(=O)[nH]c(=O)c2c1nc(Br)n2CC(O)COc1ccccc1 (stereo unspecified) was read as Apaf1 activ -50*, Rh110 interf act -3 and Apaf-1 act conf 13.
COC(=O)C1=C(C)N(Cc2ccccc2)C(=NCc2cc(OC)c(OC)c(OC)c2)N[C@H]1CCc1ccccc1 was read as Apaf1 activ 48.
For CC(C)(O)C#Cc1ccc(CN2CCC(n3nccc3NC(=O)C3CC3)CC2)cc1 the results were Apaf1 activ -79*, Rh110 interf act 2 and Apaf-1 act conf 8.
Screening Cc1c(C(=O)N(C)CCOc2ccccc2)oc2c(Cl)cccc12 returned Apaf1 activ 45.
Screening Cc1cc(C)cc(OCC(=O)Nc2ccc(N3CCCC3)cc2)c1 returned Apaf1 activ 41.
`COc1ccc(S(=O)(=O)NNC(=O)c2cc3c4ccccc4n(C)c3s2)cc1` gave Apaf1 activ -407*, Rh110 interf act -3 and Apaf-1 act conf 14.
